# Screening results: PubChem, several laboratories
# Rows were chosen to be rich in hits. Some 3.6% of all compounds tested hit in one or more screens of this group.
# Measles CPE – compounds protecting cells from measles virus cytopathic effect, primary screen, measles RdRp inhibitor project, single point, MLSMR library, absorbance | Measles virus-infected cells, CPE protection | 1.5% of 140,000 active | protection (pct of control), % at 4 µM; in the data active = protection mostly above about 24%, no sharp cut-off; inactive = mostly below about 26%
# Yeast life ext – compounds extending yeast replicative lifespan, primary screen, S. cerevisiae, OD615; S. cerevisiae growth with nicotinamide; deaD strain in restrictive glucose medium; 0.68% of 130,000 active; AID 775, 2007; inhibition of the nicotinamide effect, % at 10 µM;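 active = inhibition above a set limit, placed 3 SD over the median of all compounds, cut at about 26% in these data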;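 also: 0% = nicotinamide-treated wells and 100% = cells grown without nicotinamide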
#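 System: DeaD-strain S. cerevisiae / Buffer or medium: CSMM-D, restrictive glucose (dextrose) synthetic minimal medium / Probe or stimulus: nicotinamide, 1.5 mM, co-present with compound / Compound: one concentration, 10 µM, DMSO 0.25% / Incubation: 48 h compound exposure at 30 °C, humidified / Technique: optical density (absorbance) at 615 nm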
# RAM inhibit – inhibitors of the yeast RAM network, primary screen, dse1pr::URA3 reporter, 5-FOA selection; inhibition, % at 50 µM; AID 868, 2007; 1.8% of 190,000 active; S. cerevisiae dse1pr::URA3 reporter, 5-FOA growth OD615, 2 d; analog-sensitive cbk1-as2 kinase mutant strain;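 active = inhibition above a set limit, 3 SD over mean compound inhibition, cut at about 8.4% in these data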;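 also: 0% = DMSO-only wells with no growth and 100% = 10 µM 1-NA-PP1 full growth; inhibition rescues growth on 5-FOA so higher OD means more RAM inhibition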
# Yeast growth inh – growth inhibitors of yeast BB579 in restrictive medium, primary screen, yeast lifespan-shortening project, S. cerevisiae; inhibition, % at 10 µM; 0.51% of 140,000 active; OD615, 48 h;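 active = inhibition above a set limit, 3 SD over the mean compound inhibition, cut at about 44% in these data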
#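 Assay system: S. cerevisiae DeaD strain BB579 yeast. Medium: CSMM-D restrictive synthetic medium containing dextrose (glucose). Times: 4 h cell preincubation, 48 h compound exposure, 30 °C humidified. Signal: OD615 turbidity measurement. Benchmarks: positive control amphotericin B 10 µg/mL.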
# * = called active by the depositor; nt = no result shown.
SMILES,Measles CPE,Yeast life ext,RAM inhibit,Yeast growth inh
Cc1ccccc1OC(=O)n1c(=S)oc2cc(Cl)ccc21,10,80*,-1,-34
O=c1/c(=C\c2cccnc2)sc2nc3ccccc3n12,1,-10,-1,-7
CCOC(=O)N1CCC(Nc2ccc(N3C(=O)C4CCCCC4C3=O)cc2[N+](=O)[O-])CC1 (configuration not stated),nt,nt,1,nt
O=C(Nc1ccc(Cl)c(Cl)c1)c1ccc(Cn2c(=O)[nH]c3ccsc3c2=O)cc1,23*,6,8,-27
Clc1ccc(CO/N=C/c2c(-c3ccccc3)nc3n2CCS3)c(Cl)c1,7,2,11*,-53
CN1CCN(/N=C/c2cccc(Cl)c2Cl)CC1,6,30*,1,-40
CCOCCCNc1nc2c(c(=O)n(C)c(=O)n2C)n1CCCc1ccccc1,67*,-15,0,7
Cc1ccc(-c2c3c(=O)n(C)c(=O)n(C)c3cn2Cc2ccccc2)cc1,38*,16,-1,-37
CS/C(=N\S(=O)(=O)c1cccs1)Nc1ccc(Cl)cc1,11,6,0,-35
CC(C)(C)C(=O)N1CCN(c2ccc(Cl)cc2[N+](=O)[O-])CC1,14,7,-1,-16
COc1cc(NC(=O)c2ccc(COCC(F)(F)F)cc2)cc(OC)c1OC,30*,-17,1,-20
CCOC(=O)c1c(C)n(C)c2ccc(OC)c(NC(=O)CN3CCN(Cc4ccccc4)CC3)c12,4,-10,2,-45
Cc1ccoc1C(=O)NCc1occc1C(=O)O,41*,-4,1,-31
O=C(O)CC1S/C(=N/N=C/c2ccc([N+](=O)[O-])cc2)N(c2ccc(O)cc2)C1=O (configuration not stated),nt,nt,1,nt
O=C(CN1CCN(c2ncc(C(F)(F)F)cc2Cl)CC1)NCCNc1ncc(C(F)(F)F)cc1Cl,4,-25,3,93*
COC(=O)[C@H](CC(C)C)NC(=O)NC1CCCc2ccccc21 (some centres not stated),5,-3,2,-23
CCSc1nc(C2CC2)cc(-c2ccco2)c1C#N,3,-17,10*,-32
CCn1c(COc2cccc(C)c2C)nnc1SCC(=O)N1CCN(c2ccc(OC)cc2)CC1,2,-2,8.8*,-71
CCOC(=O)C1CCCC(NS(=O)(=O)c2ccc(NC(C)=O)cc2)C1 (configuration not stated),91*,-3,0,-33
COc1ccc2nc(C)cc(N3CC(C)OC(C)C3)c2c1 (configuration not stated),27*,-4,0,-49
COc1ccc(/C=N/Nc2snc(SC)c2C#N)cc1OC,44*,-24,3,-40
N#Cc1nc(-c2ccco2)oc1N1CCC(Cc2ccccc2)CC1,7,-13,9.7*,-14
CC(=O)Nc1cccc(NC(=O)CSc2ccc(C(F)(F)F)cc2[N+](=O)[O-])c1,nt,-15,1,-20
O=C(COC(=O)c1cc(S(=O)(=O)N2CCOCC2)cs1)c1ccccc1,51*,-15,1,-21
O=C(Cc1ccccc1F)Nc1nc(-c2cccs2)cs1,57*,-23,8,1
SMILES,Measles CPE,Yeast life ext,RAM inhibit,Yeast growth inh
O=c1[nH]cnc2c1ncn2[C@@H]1O[C@H](CO)[C@@H](O)[C@H]1O,16,2,1,4
CC(=O)N1C(=O)/C(=C2\SC(=S)N(c3c(C)n(C)n(-c4ccccc4)c3=O)C2=O)c2ccccc21,17,5,6,-10
COc1ccccc1-c1nnc2sc(-c3ccc(N(C)C)cc3)nn12,1,1,5,-34
CCCCNC(=O)[C@H](Cc1c[nH]c2ccccc12)NC(=O)c1ccccc1Cl,2,9,0,-15
COc1ccc(NC(=O)COC(=O)Cc2ccc(-c3ccccc3)cc2)c(OC)c1,8,0,7,-21
CC[C@@H](C)C(NC(=O)OC(C)(C)C)c1cn([C@@H](CCC(=O)OC(C)(C)C)C(=O)N2CCN(C(=O)OC(C)(C)C)CC2)nn1 (some centres not stated),nt,nt,1,nt
CCNC(=O)C(Sc1ccccc1)c1ccccc1 (configuration not stated),30*,nt,0,-27
CCOC(=O)c1[nH]c2cc3c(cc2c1NC(=O)CN1CCC2(CC1)OCCO2)OCO3,4,-21,0,-10
Cc1ccc(C(=O)N/C(=C\c2cccs2)C(=O)NCC2CCCO2)cc1C (configuration not stated),18,7,1,-33
O=c1[nH]c(CSc2nc(-c3ccc(F)cc3)cs2)nc2ccccc12,10,-2,2,0
Cc1cccc(-c2nnc3sc(-c4ccccc4C)nn23)c1,6,-8,0,44*
O=C(Nc1ccc(-c2nc3ccccc3[nH]2)cc1)c1ccc(N2C(=O)CCC2=O)cc1,19,-2,9.1*,4
CC(C)NS(=O)(=O)c1ccc(OCC(=O)Nc2ccccc2F)cc1,32,-1,2,-32
CCOC(=O)c1cc2c(C)nn(-c3ccccc3)c2s1,22,nt,4,-28
Cc1ccc(SCc2ccc(C(=O)Nc3cccc([N+](=O)[O-])c3)cc2)cc1,16,-8,9.6*,-35
O=C(N/N=C/c1coc2ccccc2c1=O)c1cn(-c2ccccc2)nc1-c1ccc(F)cc1,13,29*,2,-38
O=C(Cn1cc([N+](=O)[O-])nc1[N+](=O)[O-])N1CCN(c2ccccc2)CC1,nt,nt,2,nt
CCn1cnc2sc(C(=O)N(Cc3ccc(N(C)C)cc3)Cc3ccco3)c(C)c2c1=O,55*,-11,0,-45
COc1ccc(NC(=S)N2CCN(C/C=C/c3ccccc3)CC2)cc1,10,0,1,-25
CCNC(=O)COC(=O)COc1ccc(Cl)cc1C,11,-12,1,-74
COc1ccc(S(=O)(=O)NCC(=O)O)cc1C(=O)NC1CCCCC1,7,-3,0,2
O=C1CSC(=S)N1N1C(=O)c2cccc([N+](=O)[O-])c2C1=O,nt,nt,0,nt
O=c1ccnc(Nc2ccc3c(c2)OCCO3)[nH]1,nt,nt,1,nt
O=C(Nc1cnccn1)Nc1ccc(Cl)cc1Cl,nt,nt,2,nt
Cc1nc(=O)cc(-c2ccccc2)n1-c1ccccc1,36*,-6,2,-37
SMILES,Measles CPE,Yeast life ext,RAM inhibit,Yeast growth inh
Cc1ccc([N+](=O)[O-])cc1NC(=O)c1ccccc1,nt,nt,1,nt
CCc1ccc(C(=O)NN(C(=O)c2ccc(CC)cc2)C(C)(C)C)cc1,12,2,2,2
CCN(CC)C(=O)/C(=C\c1cccc([N+](=O)[O-])c1)NC(=O)c1ccco1,13,0,1,-5
CSc1nn2cc(CCN3CCOCC3)c(-c3ccc(F)cc3)nc2c1C#N,nt,nt,2,nt
N/C(Cc1ccc([N+](=O)[O-])cc1)=N\OC(=O)COc1cccc2ccccc12,3,-7,10*,-12
CC1=CC(C)C2COC(c3ccc[n+](C)c3)C1C2C (configuration not stated),58*,3,3,-1
COc1ccc(-n2c(SCC#N)nnc2-c2ccc(NS(=O)(=O)c3ccc(C)cc3)cc2)cc1,4,-5,8.5*,-43
CC(=O)Oc1ccc(-c2cccc(C(=O)OCC(=O)Nc3ccccc3Oc3ccccc3)c2)cc1,21,-4,6,-30
CC(C)OC(=O)c1cccc(NC(=O)CSc2nnc(N)s2)c1,nt,nt,1,nt
COc1ccc(-c2nc[nH]c2[N+](=O)[O-])cc1,nt,nt,5,nt
